Test [1] deals with Rattus norvegicus. In words: In vivo protection against pentylenetetrazole-induced convulsions in the rat. It is filed as functional. The gist of the method:
(§1)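 Rats in groups of 10, food-deprived 24 h, given 4–6 graded doses of compound orally (or ip where noted). PTZ at 23 mg/kg was injected iv into the caudal vein 60 min later. Protection meant no clonic seizure lasting at least 5 s. The number protected was counted and the ED50 estimated.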

The test system of test [2] is Rattus norvegicus. In words: Hypotensive activity in saline-loaded spontaneously hypertensive rats following 100 mg/kg p.o. administration. The following applies: route oral. Also on record: unit not given beside the values. It is filed as functional. The gist of the method: (§2)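 Male Okamoto SH rats, about 300 g, gavaged with compound suspended in 2% boiled starch, with 0.9% NaCl loading at 25 mL/kg, at 0 h. An identical dose without saline followed at 24 h. Mean arterial pressure was taken by iliac artery puncture under local lidocaine at 28 h. Values are from one to three rats.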

For test [3], the system named is Rattus norvegicus. As to the kind of experiment: Hypotensive activity evaluated as mean arterial blood pressure (MABP) in saline-loaded spontaneously hypertensive rats dosed (per oral) at 25 mg/kg. It is filed as functional. The gist of the method:
as §2

The species named for test [4] is Rattus norvegicus. In words: Anxiolytic activity for protection against pentylenetetrazole-induced convulsions in experiment 1. It is filed as functional. Put shortly: as §1
Test [5] is filed under the species Rattus norvegicus. As to the kind of experiment: Anxiolytic activity for protection against pentylenetetrazole-induced convulsions in experiment 2. In kind it is functional. The gist of the method:
as §1

For test [6], the target named is GABA-A receptor; anion channel. As to the kind of experiment: In vitro for inhibition of [3H]diazepam towards Benzodiazepine receptor from rat. It is filed as protein-complex assay. The gist of the method: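 Rat frontal cortex homogenized in ice-cold 0.32 M sucrose; crude P2 synaptosomal fraction resuspended in 50 mM Tris-HCl pH 7.4. IC50 read graphically from % inhibition vs log concentration plots.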

Test [7] deals with T1, GABA-A receptor; anion channel (Rattus norvegicus) (UniProt O09028+P15431+P18506+P18508+P19969+P20236+P23574+P23576+P28471+P28473+P30191+P62813+P63079+P63138+Q91ZM7+Q9ES14). As to the kind of experiment: In vitro inhibition of [3H]diazepam binding towards Benzodiazepine receptor at 1 uM. In kind it is protein-complex assay.
Test [8] has as its target T1, GABA-A receptor; anion channel (Rattus norvegicus). As to the kind of experiment: In vitro percent inhibition of [3H]diazepam binding to rat GABA-A benzodiazepine receptor at 1 uM. In kind it is protein-complex assay.
For test [9], the species on record is Rattus norvegicus. In words: Anxiolytic activity for protection against pentylenetetrazole-induced convulsions. It is filed as functional, organism-based. The gist of the method: as §1
Test [10] concerns Rattus norvegicus. In words: Compound was evaluated for anxiolytic activity for protection against pentylenetetrazole-induced convulsions; No activity at 50 mg/Kg. In kind it is functional, organism-based. Put shortly:
as §1

[11] abbreviates: Rattus norvegicus, read-out: ED50.

This is an account of results in ChEMBL document CHEMBL1121835, “Synthesis and anxiolytic activity of 6-(substituted-phenyl)-1,2,4-triazolo[4,3-b]pyridazines” (J Med Chem, 1981).

Active and inactive are the calls of the source. The calls are words filed in the database; no cut-off is given here. Bounds are passed on as bounds.

As usually defined, the ED50 is the midpoint of the dose-response relation. In the case of `Cc1cc2nncn2nc1-c1cccc(C#N)c1`, the 50% effective dose (ED50) in test [1] was found to be 34 mg/kg. Further, the MABP in test [2] is 88; in test [3], 135.
`FC(F)(F)c1nnc2ccc(-c3ccccc3)nn12`: the median effective dose (ED50) in [4] (setting [11]) was found to be 15 mg/kg; in test [5], 18 mg/kg.
In the case of `Clc1ccccc1-c1ccc2nncn2n1`, it took a dose of 18 mg/kg to reach the 50% effect level in [1] (ED50). In [2], the MABP is 127.
In turn, `O=[N+]([O-])c1cccc(-c2ccc3nncn3n2)c1` displayed an ED50 in [1] of 22 mg/kg.
By IC50 is commonly meant the midpoint of a concentration-inhibition curve. The term inhibition denotes how much of the control response was suppressed. The molecule `CNC1=Nc2ccc(Cl)cc2C(c2ccccc2)=[N+]([O-])C1` [CHLORDIAZEPOXIDE] came in with an IC50 in test [6] of 248 nM. The molecule also registered an inhibition in [7] of 75%. This molecule showed a 50% effective dose (ED50) in [1] of 1.7 mg/kg.
`Cc1nnc2ccc(-c3ccc(F)cc3)nn12` came in with a 50% inhibitory concentration (IC50) in [6] of 589 nM. The values for the inhibition in [7] and in test [8] were 65% and 64%, respectively. Further, the ED50 amounted to 2 mg/kg in test [4] and 3.4 mg/kg in test [4] (setting [11]).
`c1ccc(-c2ccc3nnc(-c4ccccc4)n3n2)cc1` came in with an inhibition in test [7] of 74%. The ED50 result in test [9] is “inactive”.
As for `Cc1nnc2ccc(-c3ccccc3)nn12`, in test [6], the IC50 turned out to be 633 nM. The molecule also showed an inhibition in test [7] of 55%. In addition, the ED50 came out at 2.3 mg/kg in test [4] (setting [11]) and 2.9 mg/kg in test [5].
On to `CCCc1nnc2ccc(-c3cccc(C(F)(F)F)c3)nn12`, for which the ED50 result in [9] was “inactive”. Moreover, the MABP in [2] was 112; in test [3] it was 165.
As for `Cc1nnc2ccc(-c3ccc(Cl)c(Cl)c3)nn12`, the ED50 entry in test [9] was “inactive”.
Consider `COCc1nnc2ccc(-c3cccc(C(F)(F)F)c3)nn12`, for which, in test [7], the inhibition came to 23%. For the same molecule, in [1], the median effective dose (ED50) was 6.4 mg/kg.
In the case of `Fc1ccccc1-c1ccc2nncn2n1`, in test [7], the inhibition amounted to 16%. In addition, the ED50 in test [1] turned out to be 17 mg/kg. The MABP in [2] was 112.
For the molecule `Cc1nnc2ccc(-c3ccccc3F)nn12`, in test [6], it took 7450 nM to reach half-maximal inhibition (IC50). Moreover, the inhibition in test [7] stood at 37%. Also, the ED50 in test [1] came out at 10.4 mg/kg.
`Fc1cccc(-c2ccc3nncn3n2)c1` yielded an ED50 in [1] of 5.5 mg/kg.
Molecule `COc1cccc(-c2ccc3nnc(C)n3n2)c1` came in with an IC50 in test [6] of 309 nM. For the same molecule, the inhibition in test [7] is 74%.
In turn, `Cc1cc2nnc(C)n2nc1-c1cccc(C(F)(F)F)c1` gave an inhibition in [7] of 26%. Also, the ED50 in [1] was 13.8 mg/kg. This molecule also showed an MABP in test [2] of 129.
In the case of `Cc1cc2nncn2nc1-c1cccc(C(F)(F)F)c1`, in test [7], the inhibition was found to be 21%. The same molecule displayed an ED50 in test [1] of 12.9 mg/kg.
For `Clc1ccc(-c2ccc3nnc(-c4ccccc4)n3n2)cc1`, in [9], the ED50 entry was “inactive”.
Take `Cc1nnc2ccc(-c3cccc(Cl)c3)nn12`: the midpoint of inhibition in test [6], the IC50, lay at 709 nM. Also, the inhibition turned out to be 60% in test [7] and 61% in [8]. Further, the median effective dose (ED50) in [4] (setting [11]) is 8 mg/kg; in test [5], 4.8 mg/kg.
For the molecule `Clc1ccc(-c2ccc3nncn3n2)cc1Cl`, in test [9], the ED50 result was “inactive”.
Regarding `c1ccc(Cc2nnc3ccc(-c4ccccc4)nn23)cc1`, the ED50 result in test [9] is “inactive”.
Turning to `CCc1nnc2ccc(-c3ccc(C(F)(F)F)cc3)nn12`, the ED50 in test [1] was approximately 50 mg/kg. Also, the MABP in [2] worked out at 129; in test [3] it was 157.
As for `Cc1nnc2ccc(-c3cccc(N)c3)nn12`, the IC50 in test [6] is 510 nM. For the same molecule, the figures for the inhibition in [7] and in test [8] were 60% and 58%, respectively. In test [1], this molecule showed an ED50 of 12 mg/kg.
As for `Clc1cccc(-c2ccc3nncn3n2)c1`, it took 2250 nM to reach half-maximal inhibition in test [6] (IC50). Further, the inhibition in test [7] turned out to be 30%. Moreover, in test [1], it took a dose of 8.2 mg/kg to reach the 50% effect level (ED50).
The molecule `Cc1nnc2ccc(-c3ccc(Cl)cc3)nn12` returned an inhibition in test [7] of 28%. The results for the ED50 in test [4] (setting [11]) and in [5] were 9.9 mg/kg and 10 mg/kg, respectively.
For `Cc1cccc(-c2ccc3nnc(C)n3n2)c1`, the inhibition in [7] came out at 68%. This molecule also registered an ED50 in test [1] of approximately 50 mg/kg.
Consider `Cc1cc2nncn2nc1-c1cccc(F)c1`, for which the ED50 result in test [9] was “inactive”. The same molecule yielded an MABP in test [2] of 142.
For `CCc1nnc2ccc(-c3ccc(Cl)cc3)nn12` the same measures were “inactive” and 141.
Consider `ClCc1nnc2ccc(-c3ccccc3)nn12`, for which the inhibition in test [7] was determined as 45%; in test [8], 47%. For the same molecule, the ED50 result in test [10] is “inactive”.
`CCCc1nnc2ccc(-c3ccccc3)nn12` came in with an inhibition in [7] of 38%. Moreover, the MABP is reported as 110 in [2] and 145 in test [3].
`Cc1cc(-c2ccc(F)cc2)nn2c(C)nnc12` showed an inhibition in [7] of less than 10%. In addition, the ED50 entry in test [9] was “inactive”. The molecule also registered an MABP in [2] of 126.
`Cc1cc2nnc(C)n2nc1-c1ccc(F)cc1`: the inhibition in test [7] is less than 10%. Also, in test [9], the ED50 entry is “inactive”.
Regarding `FC(F)(F)c1cccc(-c2ccc3nnc(C(F)(F)F)n3n2)c1`, in [7], the inhibition was determined as 60%. The ED50 result in test [9] is “inactive”.
Consider `Cl.NNc1nncc2ccccc12` [HYDRALAZINE HYDROCHLORIDE], for which the MABP in [3] is 82.
Take `Cc1nnc2ccc(-c3ccccc3Cl)nn12`: the inhibition in test [7] was less than 10%. The ED50 in [1] came out at 14 mg/kg. The MABP in test [2] was determined as 123.
As to `FC(F)(F)c1cccc(-c2ccc3nnc(CCl)n3n2)c1`, in test [6], half-maximal inhibition (IC50) required 391 nM. Besides, the inhibition in test [7] came to 67%. In addition, the ED50 entry in test [10] is “inactive”.
The molecule `Cc1cccc(-c2ccc3nncn3n2)c1` came in with an ED50 in test [1] of approximately 50 mg/kg.
For `Cc1cccc(-c2ccc3nnc(C(F)(F)F)n3n2)c1`, in test [10], the ED50 result was “inactive”.
As to `Cc1nnc2ccc(-c3cccc([N+](=O)[O-])c3)nn12`, the inhibition in [7] came to 53%. This molecule registered an ED50 in [1] of 11.6 mg/kg.
The molecule `CCc1nnc2ccc(-c3cccc(C(F)(F)F)c3)nn12` yielded an IC50 in [6] of 280 nM. Also, in test [7], the inhibition stood at 73%. This molecule gave an ED50 in test [1] of 24 mg/kg.
For the molecule `c1ccc(-c2ccc3nncn3n2)cc1`, the inhibition in [7] was 23%. Moreover, the 50% effective dose (ED50) in test [4] (setting [11]) was 9 mg/kg; in [5] it was 4.8 mg/kg.
On to `CCCC(C)(COC(N)=O)COC(N)=O`, for which, in [7], the inhibition came to 1.8%.
On to `Cc1nnc2ccc(-c3cccc(F)c3)nn12`, for which the IC50 in test [6] came to 1200 nM. Besides, the inhibition amounted to 47% in test [7] and 43% in test [8]. The same molecule came in with an ED50 in test [1] of 3.1 mg/kg.
The molecule `COCc1nnc2ccc(-c3ccccc3)nn12` came in with an inhibition in test [7] of less than 10%. Besides, the values for the median effective dose (ED50) in [4] (setting [11]) and in test [5] were 9.5 mg/kg and 6.4 mg/kg, respectively.
As for `Cl.Clc1cccc(Cl)c1NC1=NCCN1` [CLONIDINE HYDROCHLORIDE], the MABP in test [2] was determined as 102.
Consider `COc1ccc(-c2ccc3nnc(C)n3n2)cc1`, for which the ED50 result in test [9] was “inactive”.
In turn, `Nc1cccc(-c2ccc3nncn3n2)c1` had an inhibition in test [7] of 32%. Moreover, the ED50 is 15 mg/kg in test [4] (setting [11]) and 16.6 mg/kg in test [5].
In the case of `Cc1cc(-c2cccc(C(F)(F)F)c2)nn2c(C)nnc12`, in [7], the inhibition is less than 10%. In addition, in test [10], the ED50 result was “inactive”.
As for `Cc1cc2nnc(C)n2nc1-c1cccc(F)c1`, in [7], the inhibition was less than 10%. Besides, in test [9], the ED50 result is “inactive”.
Molecule `CN1C(=O)CN=C(c2ccccc2)c2cc(Cl)ccc21` [DIAZEPAM] showed an ED50 in [1] of 1.8 mg/kg.
Turning to `Cc1cc2nncn2nc1-c1ccc(F)cc1`, the ED50 entry in [9] is “inactive”. In test [2], the MABP is on record as 105.
